Where a name gives a salt, the structure may show the parent alone. Read-outs that look alike come from different tables or passages of the source.
Columns and labels:
[1] = test system: P2XR in cerebellar granule cells; format: cell-based, mouse; details: TNP-ATP 10 μM co-applied with ATP; untreated 23.55 ± 6.96 pA; n = 3
P2X4R with TMEM163 = target: T1, P2X4R with TMEM163 (Homo sapiens, UniProt Q99571); format: cell-based; details: 10 μM ivermectin pre-applied 10 s, ATP 1.3 μM, n = 7
T1 sequence (Q99571 1-388): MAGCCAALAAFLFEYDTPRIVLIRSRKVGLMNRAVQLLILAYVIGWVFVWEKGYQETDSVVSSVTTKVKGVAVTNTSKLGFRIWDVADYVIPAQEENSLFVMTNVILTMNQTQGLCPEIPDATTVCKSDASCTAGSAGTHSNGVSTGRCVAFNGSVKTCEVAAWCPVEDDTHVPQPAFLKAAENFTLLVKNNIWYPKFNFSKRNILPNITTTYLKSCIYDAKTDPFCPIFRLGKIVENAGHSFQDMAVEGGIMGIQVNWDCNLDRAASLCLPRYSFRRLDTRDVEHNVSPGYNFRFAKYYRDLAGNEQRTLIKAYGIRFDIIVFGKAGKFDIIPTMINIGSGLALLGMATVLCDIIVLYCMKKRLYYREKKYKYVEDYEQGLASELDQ
In short: (§1)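 Xenopus oocytes (surgically harvested, collagenase-treated) co-injected with 25 pg P2X4R cRNA plus 2 ng TMEM163 cRNA, or 2 ng Neto2 cRNA as the control. TEVC at Vh −30 mV, room temperature, in 90 mM NaCl, 1 mM KCl, 2 mM CaCl2, 10 mM HEPES pH 7.4. […] Mean ± SEM; Student's t test.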

P2X4R = target: T2, P2X4R (Homo sapiens, UniProt Q99571); format: cell-based; details: P2X4R alone; 10 μM ivermectin pre-applied 10 s; ATP 1.3 μM; n = 7
T2 sequence (Q99571 1-388): T1 sequence (Q99571 1-388)
In short: as §1

P2X3R [2] = target: T3, P2X3R (Homo sapiens, UniProt P56373); format: cell-based; details: 100 μM ATP, outside-out patch
T3 sequence (P56373 1-397): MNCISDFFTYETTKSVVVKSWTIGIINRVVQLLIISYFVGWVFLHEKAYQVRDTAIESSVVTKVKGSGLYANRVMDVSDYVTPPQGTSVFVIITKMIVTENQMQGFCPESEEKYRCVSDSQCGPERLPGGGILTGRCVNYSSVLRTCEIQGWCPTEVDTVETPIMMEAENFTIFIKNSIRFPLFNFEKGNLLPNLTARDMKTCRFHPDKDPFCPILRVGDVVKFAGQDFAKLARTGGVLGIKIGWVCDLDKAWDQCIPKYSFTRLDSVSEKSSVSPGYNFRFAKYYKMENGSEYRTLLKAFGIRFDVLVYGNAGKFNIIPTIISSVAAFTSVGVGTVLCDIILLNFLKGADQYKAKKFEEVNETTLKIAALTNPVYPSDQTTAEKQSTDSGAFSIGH

P2X3R [3] = target: T3, P2X3R; assay: Calcium FLIPR ATP dose response, P2X3R-stable HEK cells transfected with pcDNA3; format: cell-based
[4] = test system: P2XRs in TMEM163 KO DRG neurons; format: cell-based; details: Mus musculus, DRG neuron, read-out: ATP EC50
P2X3R with TMEM163 [5] = target: T4, P2X3R with TMEM163 (Homo sapiens, UniProt P56373); assay: Calcium FLIPR ATP dose response, P2X3R-stable HEK cells transfected with TMEM163; format: cell-based
T4 sequence (P56373 1-397): T3 sequence (P56373 1-397)
T4 sequence (Q8TC26 1-289 partner): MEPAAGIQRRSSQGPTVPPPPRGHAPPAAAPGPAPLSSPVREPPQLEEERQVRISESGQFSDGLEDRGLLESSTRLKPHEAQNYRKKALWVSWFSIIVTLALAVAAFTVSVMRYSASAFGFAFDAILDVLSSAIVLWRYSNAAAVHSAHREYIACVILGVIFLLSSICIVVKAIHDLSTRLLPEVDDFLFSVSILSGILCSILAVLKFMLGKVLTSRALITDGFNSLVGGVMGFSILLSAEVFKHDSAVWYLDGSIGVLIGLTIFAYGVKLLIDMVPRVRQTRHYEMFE

P2X3R with TMEM163 [6] = target: T4, P2X3R with TMEM163; format: cell-based; details: 100 μM ATP, outside-out patch
WT mice = assay: ATP-evoked freezing behavior after hind paw injection; format: in vivo, mouse; details: 3 μmol ATP into hind paw, 4 min after injection, saline 6.7 ± 3.2 s
P2X3R [7] = target: T3, P2X3R; format: cell-based
P2X3R with TMEM163 [8] = target: T4, P2X3R with TMEM163; format: cell-based
[9] = test system: endogenous P2 receptors in HEK cells; assay: Calcium FLIPR response of HEK cells; format: cell-based, human; details: untransfected (Mock) HEK cells
P2XRs in DRG neurons = assay: Whole-cell recording of ATP-evoked currents, primary DRG neurons from WT mice; format: cell-based; details: Mus musculus, DRG neuron, read-out: ATP EC50
P2X3R and P2X2R = assay: Calcium FLIPR assay, HEK cells stably expressing both P2X3R and P2X2R; format: cell-based, human; details: read-out: α,β-MeATP EC50, HEK cell lines stably expressing both P2X3R and P2X2R

Which ATP-evoked current [1] does the source give for `Nc1ncnc2c1ncn2[C@@H]1O[C@H](COP(=O)(O)OP(=O)(O)OP(=O)(O)O)[C@H]2OC3(O[C@H]21)C([N+](=O)[O-])=CC(=[N+]([O-])[O-])C=C3[N+](=O)[O-]` (some centres unmarked) [TNP-ATP, TNP-ATP triethylammonium salt] here?
The ATP-evoked current was 0.53 ± 0.25 pA.

How did the “potentiation of ATP-evoked currents (ratio with and without ivermectin)” value (P2X4R with TMEM163) turn out when ivermectin was run?
Its value is 1.9 ± 0.2 times.

And the “potentiation of ATP-evoked currents (ratio with and without ivermectin)” value (P2X4R)?
Its value is 3.7 ± 0.5 times.

Which results are given for `Nc1ncnc2c1ncn2[C@@H]1O[C@H](COP(=O)([O-])OP(=O)([O-])OP(=O)([O-])[O-])[C@@H](O)[C@H]1O.[Mg+2].[Mg+2]` [ATP, Adenosine 5′-triphosphate magnesium salt]?
mean rise time of ATP-evoked currents (P2X3R [2]): 0.43 ± 0.042 ms; Hill coefficient (P2X3R [3]): 0.99 ± 0.03; EC50 [4]: 31 ± 15.1 µM; EC50 (P2X3R with TMEM163 [5]): 1.27 ± 0.11 µM; Hill coefficient (P2X3R with TMEM163 [5]; P2X3R with TMEM163, ATP calcium FLIPR dose response): 0.73 ± 0.04; mean rise time of ATP-evoked currents (P2X3R with TMEM163 [6]): 0.50 ± 0.061 ms; mean cumulative duration of freezing behaviors (WT mice): 74 ± 7.1 s; EC50 (P2X3R [7]): 1.3 ± 0.23 µM; Hill coefficient (P2X3R [7]; P2X3R, ATP TEVC dose response): 1.04 ± 0.14; EC50 (P2X3R with TMEM163 [8]; ATP EC50, 25 pg P2X3R with 2 ng TMEM163, TEVC, 20-min interval): 0.261 ± 0.0272 µM; Hill coefficient (P2X3R with TMEM163 [8]; P2X3R with TMEM163, ATP TEVC dose response): 0.98 ± 0.15; ATP concentrations at which HEK cells (Mock) responded [9]: above 1 μM; EC50 (P2XRs in DRG neurons): 5.92 ± 1.17 µM

For `Nc1ncnc2c1ncn2[C@@H]1O[C@H](COP(=O)(O)CP(=O)(O)OP(=O)(O)O)[C@@H](O)[C@H]1O` [α,β-MeATP, α, β-Methyleneadenosine 5′-triphosphate lithium salt], which EC50 (P2X3R and P2X2R) is on record?
The EC50 was 0.656 ± 0.0887 µM.
